These results are taken from PubChem BioAssay.

A short description of experiment [1]: inhibitors of TNFa-induced NFkB p65 translocation, primary screen, imaging, HUVEC, MLSMR starter and 10KST1 sets (AID 438;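 active = inhibition above 20% together with a positive visual image hit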;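 note: compound added about 3h40 before a 20 min TNFalpha stimulation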;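 for inhibition: signal is the nuclear over cytoplasmic p65 intensity ratio per well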). Conditions: HUVEC TNFa-induced p65 nuclear translocation; cell count: measured here: nuclei count (cytotoxicity indicator), at 2.08 µM; inhibition: at 2 µM, stronger effect = higher value, 0% TNFa-plus-vehicle, 100% no-TNFa wells.
The nature of experiment [2]: endothelial E-selectin expression blockers – imaging, HUVEC, immunofluorescence, MLSMR starter and 10KST1 sets, primary screen (AID 487;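 active = visually confirmed hit in the image check and inhibition above 20%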;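 for inhibition: signal is fraction of cell area covered by stained E-selectin grains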;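 for nuclei count: 100% = median nuclei count of all wells on the same plate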). To be noted: HUVEC TNFalpha-induced E-selectin immunofluorescence imaging, at 2 µM; inhibition: stronger effect = higher value; nuclei count: measured here: cell number, toxicity.
Experiment [3] is described as follows: Primary imaging screen for DUSP6 inhibitors that restore phospho-Erk in transfected HeLa cells, chemical complementation (AID 609;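 active = compounds giving at least 50% inhibition in the cell-based MKP-3 phosphatase rescue imaging test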;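 for inhibition: phospho-Erk level distribution per well compared with pooled transfected vehicle control wells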). Conditions: HeLa MKP-3 transfected, phospho-Erk imaging KS statistic, at 10 µM, cells stimulated with TPA for 15 min.
In experiment [4] the target is Dual specificity protein phosphatase 6 (Homo sapiens) (UniProt Q16828). The experiment is described as above. To be noted: HeLa MKP-3 transfected, phospho-Erk imaging KS statistic; at 10 µM; stronger effect = higher value; cells stimulated with TPA for 15 min.
Sequence of Dual specificity protein phosphatase 6 (Homo sapiens) (Q16828 whole entry, looked up): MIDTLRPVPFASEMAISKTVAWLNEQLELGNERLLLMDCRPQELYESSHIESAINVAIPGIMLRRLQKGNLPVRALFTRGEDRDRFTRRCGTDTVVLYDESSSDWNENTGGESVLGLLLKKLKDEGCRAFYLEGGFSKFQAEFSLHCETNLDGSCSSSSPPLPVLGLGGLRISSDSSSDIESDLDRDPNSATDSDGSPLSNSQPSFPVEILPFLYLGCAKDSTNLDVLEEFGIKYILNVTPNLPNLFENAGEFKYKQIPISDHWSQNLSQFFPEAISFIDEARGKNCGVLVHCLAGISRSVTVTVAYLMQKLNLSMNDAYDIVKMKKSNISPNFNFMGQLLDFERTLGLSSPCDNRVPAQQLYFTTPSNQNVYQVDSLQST
Experiment [5] concerns the target Voltage-gated potassium channel subunit beta-2 (Rattus norvegicus) (UniProt P62483). Put plainly: inhibitors of rat Kvbeta2 reductase activity – biochemical, NADPH fluorescence, primary screen (AID 622).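 Note: slope of raw intensity against log time taken from 70 to 1610 s.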 To be noted: recombinant KvBeta, 4-cyanobenzaldehyde reduction, at 10 µM, stronger effect = higher value.
Experiment [6] has the same target. Kind of experiment: enhancers of rat Kvbeta2 NADPH turnover – biochemical, NADPH fluorescence, primary screen (AID 623;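 active = NADPH fluorescence slope more negative than the mean of all samples by about 3 SD, 99.7% confidence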;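 note: fluorescence intensity change per second fitted from 20 to 320 s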). To be noted: Recombinant KvBeta, NADPH fluorescence decrease slope, 10 min; at 10 µM; stronger effect = lower value.
Experiment [7] addresses Muscarinic acetylcholine receptor M4 (Homo sapiens) (UniProt P08173). Kind of experiment: M4-linked GIRK flux change, two-sided – cell-based, HEK293 M4/GIRK, thallium flux, BTC-AM, M4 allosteric agonist project, primary screen (AID 625;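 active = fluorescence slope after compound addition differing from the mean of all tested samples at 99.7% confidence, mostly higher but some lower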;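 note: thallium influx through GIRK channels coupled to M4 in HEK293 cells with BTC-AM dye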). To be noted: at 10 µM, actives lie on both sides. The essentials: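 Material: HEK293 cells with M4 receptor and GIRK channels; Times: cells overnight at 37 °C, BTC-AM loading 1 h, reads 2 min total; Technique: kinetic BTC-AM fluorescence sampled at 1 Hz, 10 s pre-addition baseline; Read-out basis: slope over 15–24 s of trace normalized to starting intensity; Controls: carbachol positive, DMSO negative.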

Experiment [8] can be described thus: inhibitors of larval lipid processing in zebrafish, primary screen, whole organism, PED6 fluorescence, gall bladder and intestine (AID 686;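 active = a full or partial loss of lipid-probe fluorescence in the fish gall bladder, intestine or both, judged by eye; inactive = no fluorescence loss, or compound toxic to the fish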;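 note: larvae 5 to 7 days old with five fish per well; signal comes from phospholipase A2 cleavage of quenched PED6 carried via bile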). To be noted: Zebrafish larvae PED6 lipid processing, fluorescence scoring; screened at 20 µM (by protocol). The essentials:
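Incubation: overnight exposure of larvae to compound plus PED6 / Test system: live zebrafish larvae aged 5-7 days, whole organism / Amount: 5 larvae per well / Read-out basis: visual per-well fluorescence inhibition score / Signal: visual fluorescence microscopy scoring of gall bladder, gut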

The nature of experiment [9]: loss of swimming-algae plug formation – whole organism, Chlamydomonas reinhardtii, WT vs cilia-less mutant, absorbance, 96-well, primary screen (AID 463189;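 active = inhibition at or above 50% relative to wild type and mutant plate controls; inactive = inhibition below 50%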;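 note: 0% = wild type cc124 cells in DMSO and 100% = ciliumless bld1 mutant cells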). To be noted: Chlamydomonas reinhardtii gravitaxis, OD600 absorbance, 2 days; at 10 µM; stronger effect = higher value.
[10] abbreviates: measured here: cell density z-score.
The mark [11] stands for this setting: measured here: nuclear c-Myc green intensity z-score.
Setting [12] is: measured here: nuclear pErk red intensity z-score, stronger effect = higher value.

Each structure is given as a SMILES string. Calls of active or inactive are those of the source.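 Rule for the calls, unless noted: active = fluorescence slope higher than the sample average by over 3 SD (cut at about -0.22 in these data, passing the limit was not always enough); inactive = the rest.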

Sequence of Voltage-gated potassium channel subunit beta-2 (Rattus norvegicus) (P62483 whole entry, looked up): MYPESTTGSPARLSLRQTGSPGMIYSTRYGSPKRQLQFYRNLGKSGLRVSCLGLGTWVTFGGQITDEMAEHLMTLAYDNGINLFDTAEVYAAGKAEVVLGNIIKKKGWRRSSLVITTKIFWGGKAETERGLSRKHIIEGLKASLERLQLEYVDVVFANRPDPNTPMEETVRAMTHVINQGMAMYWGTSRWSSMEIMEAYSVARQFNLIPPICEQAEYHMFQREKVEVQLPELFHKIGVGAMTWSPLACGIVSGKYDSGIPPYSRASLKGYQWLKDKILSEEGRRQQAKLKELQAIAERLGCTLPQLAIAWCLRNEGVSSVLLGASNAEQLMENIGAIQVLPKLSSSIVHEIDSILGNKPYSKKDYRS
Sequence of Muscarinic acetylcholine receptor M4 (Homo sapiens) (P08173 whole entry, looked up): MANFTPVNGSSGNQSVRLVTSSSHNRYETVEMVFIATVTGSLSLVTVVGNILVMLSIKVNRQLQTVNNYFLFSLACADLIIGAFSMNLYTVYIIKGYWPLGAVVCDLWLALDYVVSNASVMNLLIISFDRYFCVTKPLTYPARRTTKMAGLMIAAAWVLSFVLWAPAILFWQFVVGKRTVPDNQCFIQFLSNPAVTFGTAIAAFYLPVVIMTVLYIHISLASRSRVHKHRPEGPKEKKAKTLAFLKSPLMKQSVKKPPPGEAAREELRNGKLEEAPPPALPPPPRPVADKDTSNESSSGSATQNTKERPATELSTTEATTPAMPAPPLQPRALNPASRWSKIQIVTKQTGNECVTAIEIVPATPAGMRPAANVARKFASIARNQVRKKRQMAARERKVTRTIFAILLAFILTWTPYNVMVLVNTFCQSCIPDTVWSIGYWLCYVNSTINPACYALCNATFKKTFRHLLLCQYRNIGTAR

With `CCCCCNC(=O)C(C#N)c1nc2ccccc2nc1N1CC(C)OC(C)C1` (centres undefined), in experiment [1], the cell count is 366. The inhibition in experiment [1] was -5.7% (inactive); in experiment [2], -192% (inactive); in experiment [4] it was 19.4% (inactive); in experiment [9], -1.81% (inactive). The molecule further registered a nuclei count in experiment [2] of 130%. For the same molecule, the figures for the z-score in [3] (setting [10]), in [3] (setting [11]) and in experiment [3] (setting [12]) were 1.56, -0.566 and -0.352, respectively. For the same molecule, the fluorescence slope in experiment [5] was -0.482 (inactive); in experiment [7] it was 0.00502 (inactive). Moreover, the NADPH fluorescence slope in experiment [6] was -8.1e-05 (inactive). For the same molecule, in experiment [8], the molecule was called inactive.

With `COc1ccccc1NC(=O)Nc1nnc(C(C)C)s1`, in experiment [1], the cell count amounted to 702. Moreover, the inhibition was -3.3% (inactive) in [1], -24.3% (inactive) in experiment [2], -5.81% (inactive) in experiment [4] and 3.73% (inactive) in [9]. The nuclei count in experiment [2] turned out to be 157%. The figures for the z-score in [3] (setting [10]), in experiment [3] (setting [11]) and in experiment [3] (setting [12]) were -0.239, -0.311 and 0.0371, respectively. Besides, the figures for the fluorescence slope in [5] and in experiment [7] were -0.476 (inactive) and 0.00885 (inactive), respectively. Moreover, in experiment [6], the NADPH fluorescence slope was -1.2e-05 (inactive). For the same molecule, in experiment [8], the result was inactive.

For the molecule `COC(=O)C(NC(=O)c1ccccc1)(Nc1nc(C)cs1)C(F)(F)F` (centres undefined), the cell count in experiment [1] amounted to 687. Moreover, the inhibition in experiment [1] is -8.5% (inactive); in experiment [2] it was -24.1% (inactive); in experiment [4] it was 10.9% (inactive); in [9], 11.6% (inactive). In experiment [2], this molecule had a nuclei count of 152%. In addition, the values for the z-score in experiment [3] (setting [10]), in [3] (setting [11]) and in experiment [3] (setting [12]) were -0.446, -1.08 and 0.594, respectively. In addition, the fluorescence slope is -0.481 (inactive) in [5] and 0.00439 (inactive) in experiment [7]. The NADPH fluorescence slope in experiment [6] was -3.9e-05 (inactive). For the same molecule, the molecule was classed as inactive in [8].

For the molecule `COC(=O)/C=c1/s/c(=C(/C#N)C(=O)N2CCCCC2)n(-c2ccccc2)c1=O`, in experiment [1], the cell count amounted to 585. Further, the inhibition in [1] was -0.7% (inactive); in experiment [2], -20.5% (inactive); in experiment [4] it was -5.81% (inactive); in experiment [9], 15.4% (inactive). The molecule further came in with a nuclei count in [2] of 90.8%. In addition, the results for the z-score in experiment [3] (setting [10]), in experiment [3] (setting [11]) and in [3] (setting [12]) were -0.699, 0.059 and 0.258, respectively. In addition, the fluorescence slope is -0.546 (inactive) in experiment [5] and 0.00519 (inactive) in [7]. The NADPH fluorescence slope in experiment [6] was -1.7e-05 (inactive). Further, the call in experiment [8] was inactive.

With `Cc1ccc(OCC(=O)N(C)CCc2ccccn2)cc1`, the cell count in experiment [1] was 475. Also, the inhibition in experiment [1] is -5.5% (inactive); in experiment [2], -175% (inactive); in experiment [4], -2.29% (inactive); in experiment [9], 7.87% (inactive). Further, the nuclei count in experiment [2] was 159%. For the same molecule, the z-score in experiment [3] (setting [10]) was -0.678; in [3] (setting [11]), -1.49; in experiment [3] (setting [12]) it was 1.57. The fluorescence slope in experiment [5] is -0.433 (inactive); in experiment [7], 0.00557 (inactive). Moreover, the NADPH fluorescence slope in experiment [6] is -5.2e-05 (inactive). Besides, the outcome in experiment [8] was inactive.

Consider `CCOc1ccc2nc(NC(NC(C)=O)(C(=O)OC)C(F)(F)F)sc2c1` (centres undefined), for which, in experiment [1], the cell count was found to be 550. Further, the inhibition in experiment [1] was 1.9% (inactive); in [2] it was -54.7% (inactive); in experiment [4], -4.59% (inactive); in experiment [9], 7.67% (inactive). The molecule further came in with a nuclei count in experiment [2] of 119%. Moreover, the z-score in [3] (setting [10]) is -0.584; in experiment [3] (setting [11]), 0.796; in experiment [3] (setting [12]), 1.15. Also, the fluorescence slope in [5] was -0.459 (inactive); in experiment [7] it was 0.00553 (inactive). The NADPH fluorescence slope in experiment [6] is -0.000128 (inactive). For the same molecule, in experiment [8], the molecule was classed as inactive.

For the molecule `COc1ccc(Nc2cc(C)nc(-n3nc(C)cc3C)n2)cc1`, the cell count in experiment [1] stood at 454. Also, the inhibition is 12% (inactive) in experiment [1], -182% (inactive) in experiment [2], -3.95% (inactive) in experiment [4] and 45% (inactive) in experiment [9]. In experiment [2], the nuclei count came out at 127%. Also, the z-score is -0.499 in [3] (setting [10]), -0.357 in experiment [3] (setting [11]) and -1.13 in [3] (setting [12]). Besides, the fluorescence slope in [5] was -0.427 (inactive); in experiment [7], 0.00507 (inactive). Further, the NADPH fluorescence slope in [6] is -2.8e-05 (inactive). Further, the molecule was called inactive in experiment [8].

Consider `O=C1C2ON(c3ccccc3)C(c3cccnc3)C2C(=O)N1Cc1ccccc1` (centres undefined), for which the cell count in [1] came to 620. Also, the inhibition in [1] was -11% (inactive); in experiment [2], -48.8% (inactive); in [4] it was 2.71% (inactive); in experiment [9], -1.68% (inactive). The same molecule had a nuclei count in experiment [2] of 177%. Further, the z-score in experiment [3] (setting [10]) was 0.802; in experiment [3] (setting [11]), 0.656; in [3] (setting [12]) it was -1.11. In addition, the fluorescence slope in experiment [5] is -0.512 (inactive); in [7] it was 0.00545 (inactive). Also, the NADPH fluorescence slope in [6] is -5.7e-05 (inactive). In addition, in experiment [8], the outcome was inactive.

`Cc1ccc(Oc2nc3c(c(=O)n(Cc4ccccc4F)c(=O)n3C)n2C)cc1`: in experiment [1], the cell count worked out at 749. In addition, the inhibition in experiment [1] was 2.1% (inactive); in experiment [2], -74.9% (inactive); in experiment [4] it was 19.8% (inactive); in [9], 11.6% (inactive). The nuclei count in experiment [2] was 156%. The z-score in [3] (setting [10]) is 0.256; in experiment [3] (setting [11]) it was -1.95; in experiment [3] (setting [12]), -0.363. The fluorescence slope in [5] was -0.508 (inactive); in [7], 0.00827 (inactive). For the same molecule, in experiment [6], the NADPH fluorescence slope is -3.8e-05 (inactive). Further, in experiment [8], the molecule was classed as inactive.

For the molecule `CC(O)(C#CCN1CCOCC1)c1ccccc1` (centres undefined), the cell count in [1] came to 634. Moreover, the inhibition in experiment [1] is 1.5% (inactive); in [2] it was -34.4% (inactive); in [4] it was -5.81% (inactive); in experiment [9] it was 17.4% (inactive). For the same molecule, the nuclei count in experiment [2] is 149%. Besides, the z-score is 0.104 in experiment [3] (setting [10]), 0.285 in [3] (setting [11]) and 0.53 in [3] (setting [12]). Moreover, the fluorescence slope in experiment [5] was -0.455 (inactive); in [7] it was 0.00484 (inactive). Also, in experiment [6], the NADPH fluorescence slope is -5.1e-05 (inactive). The molecule was called inactive in experiment [8].

For `CN(C)c1ccc(C=Nc2cnn(C)c2C(N)=O)cc1`, the cell count in [1] turned out to be 657. Besides, the inhibition in experiment [1] is 5.6% (inactive); in experiment [2] it was 2% (inactive); in experiment [4], 9.91% (inactive); in experiment [9], 13.4% (inactive). The nuclei count in [2] turned out to be 112%. The results for the z-score in experiment [3] (setting [10]), in experiment [3] (setting [11]) and in [3] (setting [12]) were -0.322, 0.511 and 0.593, respectively. Also, the fluorescence slope in [5] was -0.548 (inactive); in experiment [7], 0.00504 (inactive). Moreover, the NADPH fluorescence slope in experiment [6] was -8.2e-05 (inactive). The call in [8] was inactive.

As to `CCC(CC)c1nc2cc(OC)c(OC)cc2c(=O)o1`, the cell count in experiment [1] came to 581. The inhibition in experiment [1] was 0.1% (inactive); in experiment [2] it was -54% (inactive); in experiment [4] it was -4.59% (inactive); in experiment [9], 0.563% (inactive). In [2], this molecule came in with a nuclei count of 126%. In addition, the z-score in [3] (setting [10]) was -1.01; in experiment [3] (setting [11]), -1.15; in experiment [3] (setting [12]), 0.697. For the same molecule, the fluorescence slope in experiment [5] was -0.451 (inactive); in experiment [7], 0.00503 (inactive). Besides, the NADPH fluorescence slope in experiment [6] is -0.000112 (inactive). Further, the result in experiment [8] was inactive.

With `COc1ccc(C(=O)c2oc3nc(C)cc(C)c3c2N)cc1`, the cell count in [1] was 400. The inhibition was 3.1% (inactive) in [1], 7.4% (inactive) in [2], 19.4% (inactive) in [4] and 23.4% (inactive) in [9]. For the same molecule, in experiment [2], the nuclei count is 117%. Further, the z-score is 1.15 in experiment [3] (setting [10]), -1.17 in [3] (setting [11]) and -0.769 in experiment [3] (setting [12]). In addition, the fluorescence slope in experiment [5] was -0.379 (inactive); in experiment [7] it was 0.00438 (inactive). Besides, the NADPH fluorescence slope in [6] is -2e-05 (inactive). In addition, the molecule was classed as inactive in experiment [8].
